ChEMBL document CHEMBL1137699, “Synthesis, antibacterial and anticonvulsant evaluations of some cyclic enaminones” (Eur J Med Chem, 2009)
Values after ≈ are worked out from the molar mass of the structure shown. Active and inactive are the calls of the source. The rule behind the calls is not given here.

Key:
[1] = system: Mus musculus; assay: Anticonvulsant activity against subcutaneous pentylenetetrazole-induced seizures in mouse at 300 mg/kg, ip; assay type: functional, organism-based; design: dose 300 mg/kg
[2] = system: Mus musculus; assay: Anticonvulsant activity against maximal electroshock-induced seizures in mouse at 300 mg/kg, ip; assay type: functional, organism-based; design: dose 300 mg/kg
[3] = system: Mus musculus; assay: Anticonvulsant activity against subcutaneous pentylenetetrazole-induced seizures in mouse at >100 to 300 mg/kg, ip; assay type: functional, organism-based; design: dose 300 mg/kg
[4] = system: Mus musculus; assay: Anticonvulsant activity against maximal electroshock-induced seizures in mouse at >100 to 300 mg/kg, ip; assay type: functional, organism-based; design: dose 300 mg/kg
[5] = system: Mus musculus; assay: Anticonvulsant activity against subcutaneous pentylenetetrazole-induced seizures in mouse at <=100 mg/kg, ip; assay type: functional, organism-based
[6] = system: Mus musculus; assay: Anticonvulsant activity against maximal electroshock-induced seizures in mouse at <=100 mg/kg, ip; assay type: functional, organism-based
[7] = system: Staphylococcus; assay: Antibacterial activity against methicillin-sensitive coagulase-negative Staphylococcus clinical isolate after 18 hrs by NCCLS M7-A4 method; assay type: functional
Outline: (§1)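 Test compounds dissolved in 80% DMSO in water. Clinical isolates came from a MRSA reference laboratory culture collection. Final inoculum 10^7 CFU/ml, incubated 35 °C for 18 h. MIC taken as the lowest concentration completely inhibiting growth. Reference strains S. aureus ATCC 25923, S. epidermidis ATCC 12228 and E. faecalis ATCC 29212 served as test controls.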

[8] = system: Haemophilus influenzae; assay: Antibacterial activity against Haemophilus influenzae clinical isolate after 18 hrs by NCCLS M7-A4 method; assay type: functional
Outline: (§2)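 Agar dilution on Mueller–Hinton agar with 5% sheep blood, per NCCLS/CLSI. Compounds were dissolved in 80% DMSO in water and tested over 0.12–16. Incubation was 35 °C for 18 h. MIC was read as the lowest concentration completely inhibiting growth. Line 4 used clinical isolates (n = 7 for H. influenzae).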

[9] = system: Enterococcus faecalis; assay: Antibacterial activity against Enterococcus faecalis ATCC 29212 after 18 hrs by NCCLS M7-A4 method; assay type: functional, organism-based
Outline: (§3)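 Agar dilution on Mueller–Hinton agar, following NCCLS (now CLSI) guidance. Test compounds were dissolved in 80% DMSO in water and tested at 0.12 to 16. Plates were incubated at 35 °C for 18 h. The MIC was the lowest concentration giving complete growth inhibition.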

[10] = system: Staphylococcus epidermidis; assay: Antibacterial activity against Staphylococcus epidermidis ATCC 12228 after 18 hrs by NCCLS M7-A4 method; assay type: functional, organism-based; outline: as §3
[11] = system: Haemophilus influenzae; assay: Antibacterial activity against Haemophilus influenzae ATCC 49247 after 18 hrs by NCCLS M7-A4 method; assay type: functional, organism-based; outline: as §2
[12] = system: Enterococcus; assay: Antibacterial activity against vancomycin-sensitive Enterococcus clinical isolate after 18 hrs by NCCLS M7-A4 method; assay type: functional; outline: as §1
[13] = system: Staphylococcus aureus; assay: Antibacterial activity against Staphylococcus aureus ATCC 25923 after 18 hrs by NCCLS M7-A4 method; assay type: functional, organism-based; outline: as §3
[14] = system: Streptococcus pneumoniae; assay: Antibacterial activity against Streptococcus pneumoniae clinical isolate after 18 hrs by NCCLS M7-A4 method; assay type: functional; outline: as §2
[15] = system: Escherichia coli; assay: Antibacterial activity against Escherichia coli ATCC 25922 after 18 hrs by NCCLS M7-A4 method; assay type: functional, organism-based
Outline: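 Reference E. coli strain tested by NCCLS/CLSI agar dilution. Compounds were in 80% DMSO in water over a 0.12–16 dilution range, incubated at 35 °C for 18 h.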

[16] = system: Staphylococcus aureus; assay: Antibacterial activity against methicillin-susceptible Staphylococcus aureus clinical isolate after 18 hrs by NCCLS M7-A4 method; assay type: functional; outline: as §1
[17] = system: Staphylococcus; assay: Antibacterial activity against methicillin-resistant coagulase-negative Staphylococcus clinical isolate after 18 hrs by NCCLS M7-A4 method; assay type: functional; outline: as §1
[18] = system: Enterococcus; assay: Antibacterial activity against vancomycin-resistant Enterococcus clinical isolate after 18 hrs by NCCLS M7-A4 method; assay type: functional; outline: as §1
[19] = system: Staphylococcus aureus; assay: Antibacterial activity against methicillin-resistant Staphylococcus aureus clinical isolate after 18 hrs by NCCLS M7-A4 method; assay type: functional; outline: as §1

CCOC(=O)C1C(=O)C=C(N2CCOCC2)CC1c1ccccc1 (stereo not drawn)
Activity [1]: inactive
Activity [2]: inactive

COC(=O)C1C(=O)C=C(Nc2ccc(F)cc2)CC1c1ccccc1 (stereo not drawn)
Activity [1]: inactive
Activity [2]: inactive

CCOC(=O)C1C(=O)C=C(Nc2ccc(F)cc2)CC1c1ccccc1 (stereo not drawn)
Activity [1]: inactive
Activity [2]: inactive

CCOC(=O)C1C(=O)C=C(N2CCN(c3ccc([N+](=O)[O-])cc3F)CC2)CC1c1ccccc1 (stereo not drawn)
Activity [1]: inactive
Activity [2]: inactive

CCOC(=O)C1C(=O)C=C(NCCCCc2ccccc2)CC1c1ccccc1 (stereo not drawn)
Activity [1]: inactive
Activity [2]: inactive

COC(=O)C1C(=O)C=C(Nc2ccccc2)CC1c1ccccc1 (stereo not drawn)
Activity [3]: Active

COC(=O)C1C(=O)C=C(N2CCCC2)CC1c1ccccc1 (stereo not drawn)
Activity [1]: inactive
Activity [2]: inactive

CCOC(=O)C1C(=O)C=C(Nc2ccc(N3CCN(C(=O)OC(C)(C)C)CC3)c(F)c2)CC1c1ccccc1 (stereo not drawn)
Activity [1]: inactive
Activity [2]: inactive

CCOC(=O)C1C(=O)C=C(N(CC)CC)CC1c1ccccc1 (stereo not drawn)
Activity [1]: inactive
Activity [2]: inactive

CCOC(=O)C1C(=O)C=C(Nc2ccc(Cl)cc2)CC1c1ccccc1 (stereo not drawn)
Activity [4]: Active

CCOC(=O)C1C(=O)C=C(NCCCc2ccccc2)CC1c1ccccc1 (stereo not drawn)
Activity [1]: inactive
Activity [2]: inactive

COC(=O)C1C(=O)C=C(Nc2ccc(N3CCN(C(=O)OC(C)(C)C)CC3)c(F)c2)CC1C (stereo not drawn)
Activity [1]: inactive
Activity [2]: inactive

CCOC(=O)C1C(=O)C=C(Nc2ccc(F)cc2)CC1C (stereo not drawn)
Activity [5]: Active
Activity [6]: Active

CCOC(=O)C1C(=O)C=C(N2CCOCC2)CC1C (stereo not drawn)
Activity [3]: Active

CCOC(=O)C1C(=O)C=C(Nc2ccc([N+](=O)[O-])cc2)CC1c1ccccc1 (stereo not drawn)
Activity [1]: inactive
Activity [2]: inactive

CCOC(=O)C1C(=O)C=C(Nc2ccc(N3CCOCC3)c(F)c2)CC1c1ccccc1 (stereo not drawn)
MIC [7]: > 16 µg/mL
Activity [1]: inactive
MIC [8]: > 16 µg/mL
Activity [9]: inactive
Activity [10]: inactive
Activity [11]: inactive
MIC [12]: > 16 µg/mL
Activity [13]: inactive
MIC [14]: > 16 µg/mL
Activity [2]: inactive
Activity [15]: inactive
MIC [16]: > 16 µg/mL

COC(=O)C1C(=O)C=C(NC[C@H]2CN(c3ccc(N4CCOCC4)c(F)c3)C(=O)O2)CC1C (stereo partly drawn)
MIC [7]: > 16 µg/mL
Activity [1]: inactive
MIC [8]: > 16 µg/mL
Activity [9]: inactive
Activity [10]: inactive
Activity [11]: inactive
MIC [12]: > 16 µg/mL
Activity [13]: inactive
MIC [14]: > 16 µg/mL
Activity [2]: inactive
Activity [15]: inactive
MIC [16]: > 16 µg/mL

COC(=O)C1C(=O)C=C(N2CCN(c3ccc([N+](=O)[O-])cc3F)CC2)CC1c1ccccc1 (stereo not drawn)
Activity [1]: inactive
Activity [2]: inactive

CCOC(=O)C1C(=O)C=C(Nc2ccc(N3CCOCC3)c(F)c2)CC1C (stereo not drawn)
MIC [7]: > 16 µg/mL
Activity [1]: inactive
MIC [8]: > 16 µg/mL
Activity [9]: inactive
Activity [10]: inactive
Activity [11]: inactive
MIC [12]: > 16 µg/mL
Activity [13]: inactive
MIC [14]: > 16 µg/mL
Activity [2]: inactive
Activity [15]: inactive
MIC [16]: > 16 µg/mL

COC(=O)C1C(=O)C=C(Nc2ccc(N3CCN(C(=O)OC(C)(C)C)CC3)c(F)c2)CC1c1ccccc1 (stereo not drawn)
Activity [1]: inactive
Activity [2]: inactive

CCOC(=O)C1C(=O)C=C(Nc2ccc(Br)cc2)CC1c1ccccc1 (stereo not drawn)
Activity [1]: inactive
Activity [2]: inactive

COC(=O)C1C(=O)C=C(Nc2ccc(N3CCOCC3)c(F)c2)CC1C (stereo not drawn)
Activity [1]: inactive
Activity [2]: inactive

COC(=O)C1C(=O)C=C(NCCc2ccccc2)CC1c1ccccc1 (stereo not drawn)
Activity [1]: inactive
Activity [2]: inactive

CCOC(=O)C1C(=O)C=C(N2CCCC2)CC1c1ccccc1 (stereo not drawn)
Activity [4]: Active

COC(=O)C1C(=O)C=C(Nc2ccc(N3CCOCC3)c(F)c2)CC1c1ccccc1 (stereo not drawn)
Activity [1]: inactive
Activity [2]: inactive

CCOC(=O)C1C(=O)C=C(Nc2ccc(Br)cc2)CC1C (stereo not drawn)
Activity [5]: Active
Activity [6]: Active

CCOC(=O)C1C(=O)C=C(NCCc2ccccc2)CC1C (stereo not drawn)
Activity [6]: Active

CCOC(=O)C1C(=O)C=C(Nc2cccc(Cl)c2)CC1C (stereo not drawn)
Activity [5]: Active
Activity [6]: Active

CCOC(=O)C1C(=O)C=C(NC[C@H]2CN(c3ccc(N4CCOCC4)c(F)c3)C(=O)O2)CC1C (stereo partly drawn)
MIC [7]: > 16 µg/mL
Activity [1]: inactive
MIC [8]: > 16 µg/mL
Activity [9]: inactive
Activity [10]: inactive
Activity [11]: inactive
MIC [12]: > 16 µg/mL
Activity [13]: inactive
MIC [14]: > 16 µg/mL
Activity [2]: inactive
Activity [15]: inactive
MIC [16]: > 16 µg/mL

CCOC(=O)C1C(=O)C=C(NCCc2ccccc2)CC1c1ccccc1 (stereo not drawn)
Activity [1]: inactive
Activity [2]: inactive

CCOC(=O)C1C(=O)C=C(Nc2ccccc2)CC1c1ccccc1 (stereo not drawn)
Activity [1]: inactive
Activity [2]: inactive

CCOC(=O)C1C(=O)C=C(Nc2ccc(O)cc2)CC1c1ccccc1 (stereo not drawn)
Activity [1]: inactive
Activity [2]: inactive

COC(=O)C1C(=O)C=C(Nc2ccc(Cl)cn2)CC1c1ccccc1 (stereo not drawn)
Activity [1]: inactive
Activity [2]: inactive

CN[C@H](CC(C)C)C(=O)N[C@H]1C(=O)N[C@@H](CC(N)=O)C(=O)N[C@H]2C(=O)N[C@H]3C(=O)N[C@H](C(=O)N[C@H](C(=O)O)c4cc(O)cc(O)c4-c4cc3ccc4O)[C@H](O)c3ccc(c(Cl)c3)Oc3cc2cc(c3O[C@@H]2O[C@H](CO)[C@@H](O)[C@H](O)[C@H]2O[C@H]2C[C@](C)(N)[C@H](O)[C@H](C)O2)Oc2ccc(cc2Cl)[C@H]1O [VANCOMYCIN]
MIC [17]: 2 µg/mL (≈ 1.38 µM)
MIC [7]: 1 µg/mL (≈ 0.69 µM)
MIC [18]: 8 µg/mL (≈ 5.52 µM)
MIC [8]: > 32 µg/mL
Activity [9]: inactive
Activity [10]: inactive
Activity [11]: inactive
MIC [12]: 1 µg/mL (≈ 0.69 µM)
Activity [13]: inactive
MIC [14]: 0.25 µg/mL (≈ 0.173 µM)
Activity [15]: inactive

COC(=O)C1C(=O)C=C(NCCCCc2ccccc2)CC1c1ccccc1 (stereo not drawn)
Activity [1]: inactive
Activity [2]: inactive

COC(=O)C1C(=O)C=C(NC[C@H]2CN(c3ccc(N4CCOCC4)c(F)c3)C(=O)O2)CC1c1ccccc1 (stereo partly drawn)
MIC [7]: > 16 µg/mL
Activity [1]: inactive
MIC [8]: > 16 µg/mL
Activity [9]: inactive
Activity [10]: inactive
Activity [11]: inactive
MIC [12]: > 16 µg/mL
Activity [13]: inactive
MIC [14]: > 16 µg/mL
Activity [2]: inactive
Activity [15]: inactive
MIC [16]: > 16 µg/mL

CCOC(=O)C1C(=O)C=C(N2CCN(c3ccc([N+](=O)[O-])cc3F)CC2)CC1C (stereo not drawn)
Activity [1]: inactive
Activity [2]: inactive

COC(=O)C1C(=O)C=C(NCCCc2ccccc2)CC1c1ccccc1 (stereo not drawn)
Activity [1]: inactive
Activity [2]: inactive

CCOC(=O)C1C(=O)C=C(Nc2ccc(Cl)cn2)CC1c1ccccc1 (stereo not drawn)
Activity [1]: inactive
Activity [2]: inactive

O=C1O[C@@H](Cn2ccnn2)CN1c1ccc(N2CCOCC2)c(F)c1
MIC [17]: 0.5 µg/mL (≈ 1.44 µM)
MIC [7]: 1 µg/mL (≈ 2.88 µM)
MIC [18]: 0.5 µg/mL (≈ 1.44 µM)
MIC [19]: 0.5 µg/mL (≈ 1.44 µM)
MIC [8]: 32 µg/mL (≈ 92.1 µM)
Activity [9]: inactive
Activity [10]: inactive
Activity [11]: inactive
MIC [12]: 0.5 µg/mL (≈ 1.44 µM)
Activity [13]: inactive
MIC [14]: 0.5 µg/mL (≈ 1.44 µM)
Activity [15]: inactive
MIC [16]: 0.5 µg/mL (≈ 1.44 µM)

CC(=O)NC[C@H]1CN(c2ccc(N3CCOCC3)c(F)c2)C(=O)O1 [LINEZOLID]
MIC [17]: 0.5 µg/mL (≈ 1.48 µM)
MIC [7]: 0.5 µg/mL (≈ 1.48 µM)
MIC [18]: 1 µg/mL (≈ 2.96 µM)
MIC [19]: 0.5 µg/mL (≈ 1.48 µM)
MIC [8]: 8 µg/mL (≈ 23.7 µM)
Activity [9]: inactive
Activity [10]: inactive
Activity [11]: inactive
MIC [12]: 1 µg/mL (≈ 2.96 µM)
Activity [13]: inactive
Activity [15]: inactive

CCN(CC)C1=CC(=O)C(C(=O)OC)C(c2ccccc2)C1 (stereo not drawn)
Activity [1]: inactive
Activity [2]: inactive
